Assay results from ChEMBL document CHEMBL1154207, “Protease inhibitors from a water bloom of the cyanobacterium Microcystis aeruginosa” (J Nat Prod, 2009).

Key:
[1] = Inhibition of trypsin after 30 mins preincubated for 5 mins before addition of substrate
Summary of the method: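 Trypsin enzyme solution at 1 mg/mL in 50 mM Tris-HCl/100 mM NaCl/1 mM CaCl₂. Substrate solution was 2 mM N-benzoyl-D,L-arginine-p-nitroanilide in buffer. Test sample in ethanol was diluted with buffer and preincubated with enzyme in buffer for 5 min at 37 °C before substrate addition. Color was read at 405 nm immediately and after 30 min at 37 °C.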

[2] = Inhibition of Chymotrypsin after 30 mins preincubated for 5 mins before addition of substrate
Summary of the method: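 Chymotrypsin enzyme solution at 1 mg/mL in 50 mM Tris-HCl/100 mM NaCl/1 mM CaCl₂/1 mM HCl. Substrate solution was 2 mM […] in the same buffer. Samples were dissolved in ethanol and diluted in buffer. Enzyme, sample and buffer were preincubated 5 min at 37 °C, then substrate was added. Absorbance at 405 nm was read at once and after 30 min at 37 °C.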

| SMILES | IC50 [1] [µM] | IC50 [2] [µM] |
| --- | --- | --- |
| CC[C@H](C)[C@H]1C(=O)N(C)[C@@H](Cc2ccc(OC)c(Cl)c2)C(=O)N[C@@H](C(C)C)C(=O)O[C@H](C)[C@H](NC(=O)[C@H](O)CO)C(=O)N[C@@H](CCCNC(=N)N)C(=O)N[C@H]2CC[C@@H](O)N1C2=O | 3.5 | 19.6 |
| CC[C@H](C)[C@@H]1NC(=O)[C@H](Cc2ccc(OC)c(Cl)c2)N(C)C(=O)[C@H]([C@@H](C)CC)N2C(=O)[C@H](CC[C@H]2O)NC(=O)[C@H](CCCNC(=N)N)NC(=O)[C@@H](NC(=O)[C@@H](COS(=O)(=O)O)OS(=O)(=O)O)[C@@H](C)OC1=O | 1.7 | > 100 |
| CC[C@H](C)[C@@H]1NC(=O)[C@H](Cc2ccc(OC)c(Cl)c2)N(C)C(=O)[C@H]([C@@H](C)CC)N2C(=O)[C@H](CC[C@H]2O)NC(=O)[C@H](CCCNC(=N)N)NC(=O)[C@@H](NC(=O)[C@H](O)COS(=O)(=O)O)[C@@H](C)OC1=O | 0.7 | 18.2 |
| CC[C@H](C)[C@@H]1NC(=O)[C@H](Cc2ccc(O)cc2)N(C)C(=O)[C@H]([C@@H](C)CC)N2C(=O)[C@H](CC[C@H]2O)NC(=O)[C@H](CCCNC(=N)N)NC(=O)[C@@H](NC(=O)[C@@H](COS(=O)(=O)O)OS(=O)(=O)O)[C@@H](C)OC1=O | 2.2 | > 100 |
| CC[C@H](C)[C@H]1C(=O)N(C)[C@@H](Cc2ccc(O)c(Cl)c2)C(=O)N[C@@H](C(C)C)C(=O)O[C@H](C)[C@H](NC(=O)[C@@H](COS(=O)(=O)O)OS(=O)(=O)O)C(=O)N[C@@H](CCCNC(=N)N)C(=O)N[C@H]2CC[C@@H](O)N1C2=O | 1.2 | > 100 |
| CC[C@H](C)[C@H]1C(=O)N(C)[C@@H](Cc2ccc(OC)c(Cl)c2)C(=O)N[C@@H](C(C)C)C(=O)O[C@H](C)[C@H](NC(=O)[C@H](O)CO)C(=O)N[C@@H](CCCNC(=N)N)C(=O)N[C@H]2CC[C@@H](OC)N1C2=O | 1.1 | 2.8 |
